Measurements published in ChEMBL document CHEMBL1811822, “P2-P1' macrocyclization of P2 phenylglycine based HCV NS3 protease inhibitors using ring-closing metathesis” (Bioorg Med Chem, 2011).

Assays:
[1] = Inhibition of HCV NS3 protease; design: species or system Hepacivirus hominis
Method in brief: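 Full-length NS3 protein (protease–helicase/NTPase domains) from HCV genotype 1a, wild-type, with a 16-residue NS4A activating-region peptide. Protease activity was read by FRET. Enzyme at 1 nM was incubated 10 min at 30 °C in 50 mM HEPES, pH 7.5. Ki values were derived and reported with standard deviation.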

[2] = Inhibition of protease activity of full-length HCV genotype 1a NS3 protease by FRET assay
Hepatitis C virus [3] = test: Antiviral activity against HCV 1b infected in human HuH7 cells assessed as inhibition of viral replication by luciferase assay; assay type: functional, organism-based, Hepacivirus hominis; conditions: genotype 1b, Huh-7
Hepatitis C virus [4] = test: Antiviral activity against HCV; assay type: functional, organism-based, Hepacivirus hominis

Row | SMILES | Ki [2] [nM] | other results
1 | C=CCCCS(=O)(=O)NC(=O)[C@H](CCC)NC(=O)[C@@H](NC(=O)[C@@H](NC(=O)OC(C)(C)C)C(C)(C)C)c1ccc(Oc2cc(-c3ccccc3)nc3cc(OC)ccc23)c(C=C)c1 |  | Ki [1]: 63 nM
2 | C=CCCCS(=O)(=O)NC(=O)[C@H](CCC)NC(=O)[C@H](NC(=O)[C@@H](NC(=O)OC(C)(C)C)C(C)(C)C)c1ccc(Oc2cc(-c3ccccc3)nc3cc(OC)ccc23)c(C=C)c1 |  | Ki [1]: 48 nM
3 | CCC[C@@H]1NC(=O)[C@H](NC(=O)[C@@H](NC(=O)OC(C)(C)C)C(C)(C)C)c2ccc(Oc3cc(-c4ccccc4)nc4cc(OC)ccc34)c(c2)/C=C\CC2(CC2)S(=O)(=O)NC1=O | 870 | 
4 | CCC[C@@H]1NC(=O)[C@@H](NC(=O)[C@@H](NC(=O)OC(C)(C)C)C(C)(C)C)c2ccc(Oc3cc(-c4ccccc4)nc4cc(OC)ccc34)c(c2)/C=C\Cc2ccccc2S(=O)(=O)NC1=O | 190 | 
5 | CCC[C@@H]1NC(=O)[C@@H](NC(=O)[C@@H](NC(=O)OC(C)(C)C)C(C)(C)C)c2ccc(Oc3cc(-c4ccccc4)nc4cc(OC)ccc34)c(c2)/C=C\c2ccccc2S(=O)(=O)NC1=O | 170 | 
6 | CCC[C@@H]1NC(=O)[C@@H](NC(=O)[C@@H](NC(=O)OC(C)(C)C)C(C)(C)C)c2ccc(Oc3cc(-c4ccccc4)nc4cc(OC)ccc34)c(c2)/C=C/c2ccccc2S(=O)(=O)NC1=O | 150 | 
7 | CCC[C@@H]1NC(=O)[C@@H](NC(=O)[C@@H](NC(=O)OC(C)(C)C)C(C)(C)C)c2ccc(Oc3cc(-c4ccccc4)nc4cc(OC)ccc34)c(c2)CCCc2ccccc2S(=O)(=O)NC1=O | 250 | 
8 | CCC[C@@H]1NC(=O)[C@@H](NC(=O)[C@@H](NC(=O)OC(C)(C)C)C(C)(C)C)c2ccc(Oc3cc(-c4ccccc4)nc4cc(OC)ccc34)c(c2)/C=C\CC2(CC2)S(=O)(=O)NC1=O | 110 | 
9 | CCC[C@@H]1NC(=O)[C@@H](NC(=O)[C@@H](NC(=O)OC(C)(C)C)C(C)(C)C)c2ccc(Oc3cc(-c4ccccc4)nc4cc(OC)ccc34)c(c2)/C=C\CCCS(=O)(=O)NC1=O | 390 | 
10 | CCC[C@@H]1NC(=O)[C@@H](NC(=O)[C@@H](NC(=O)OC(C)(C)C)C(C)(C)C)c2ccc(Oc3cc(-c4ccccc4)nc4cc(OC)ccc34)c(c2)/C=C/CCCS(=O)(=O)NC1=O | 240 | EC50 (Hepatitis C virus [3]): 6000 nM
11 | CCC[C@@H]1NC(=O)[C@H](NC(=O)[C@@H](NC(=O)OC(C)(C)C)C(C)(C)C)c2ccc(Oc3cc(-c4ccccc4)nc4cc(OC)ccc34)c(c2)/C=C\CCCS(=O)(=O)NC1=O | 760 | 
12 | CCC[C@@H]1NC(=O)[C@@H](NC(=O)[C@@H](NC(=O)OC(C)(C)C)C(C)(C)C)c2ccc(Oc3cc(-c4ccccc4)nc4cc(OC)ccc34)c(c2)/C=C\CCS(=O)(=O)NC1=O | 137 | 
13 | CCC[C@@H]1NC(=O)[C@@H](NC(=O)[C@@H](NC(=O)OC(C)(C)C)C(C)(C)C)c2ccc(Oc3cc(-c4ccccc4)nc4cc(OC)ccc34)c(c2)/C=C/CCCCS(=O)(=O)NC1=O | 940 | 
14 | CCC[C@@H]1NC(=O)[C@H](NC(=O)[C@@H](NC(=O)OC(C)(C)C)C(C)(C)C)c2ccc(Oc3cc(-c4ccccc4)nc4cc(OC)ccc34)c(c2)/C=C/CCCCS(=O)(=O)NC1=O | 710 | 
15 | CCC[C@@H]1NC(=O)[C@@H](NC(=O)[C@@H](NC(=O)OC(C)(C)C)C(C)(C)C)c2ccc(Oc3cc(-c4ccccc4)nc4cc(OC)ccc34)c(c2)/C=C\CCCCS(=O)(=O)NC1=O | 320 | 
16 | CCC[C@@H]1NC(=O)[C@@H](NC(=O)[C@@H](NC(=O)OC(C)(C)C)C(C)(C)C)c2ccc(Oc3cc(-c4ccccc4)nc4cc(OC)ccc34)c(c2)CCCCCCS(=O)(=O)NC1=O | 570 | 
17 | CCC[C@@H]1NC(=O)[C@@H](NC(=O)[C@@H](NC(=O)OC(C)(C)C)C(C)(C)C)c2ccc(Oc3cc(-c4ccccc4)nc4cc(OC)ccc34)c(c2)C/C=C/CS(=O)(=O)NC1=O | 222 | 
18 | CCC[C@@H]1NC(=O)[C@@H](NC(=O)[C@@H](NC(=O)OC(C)(C)C)C(C)(C)C)c2ccc(Oc3cc(-c4ccccc4)nc4cc(OC)ccc34)c(c2)C/C=C/CCS(=O)(=O)NC1=O (mixture of isomers) | 470 | 
19 | COc1ccc2c(O[C@@H]3C[C@H]4C(=O)N[C@]5(C(=O)O)C[C@H]5/C=C\CCCCC[C@H](NC(=O)OC5CCCC5)C(=O)N4C3)cc(-c3csc(NC(C)C)n3)nc2c1 [CILUPREVIR] |  | EC50 (Hepatitis C virus [4]): 350 nM; Ki [1]: 40 nM
20 | CC(C)(C)OC(=O)N[C@H]1CCCCC/C=C\[C@@H]2C[C@@]2(C(=O)NS(=O)(=O)C2CC2)NC(=O)[C@@H]2C[C@@H](OC(=O)N3Cc4cccc(F)c4C3)CN2C1=O [DANOPREVIR] |  | EC50 (Hepatitis C virus [4]): 0.6 nM
